Screening results: PubChem BioAssay, several laboratories
Most compounds without a hit are left out; they make up all but 2.5% or so of the library.
UHRF1 binding: human UHRF1 methylated DNA binding inhibitors | UHRF1 binding to methylated oligo, TR-FRET | 370,000 compounds, 0.75% hits | inhibition, % at 4.4 µM | Q96T88; in the data active = inhibition above about 21%;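 also: UHRF1 SRA domain binding a hemimethylated CpG hairpin DNA probe; 0% = median of test compound wells and 100% = reference inhibitor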
ABHD5 PLIN5 PPI: inhibitors of human ABHD5-perilipin-5 interaction; inhibition, % at 4 µM; AID 602281; 360,000 compounds, 0.78% hits; Split G. princeps luciferase complementation, luminescence, 4 h;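 active = inhibition above the mean inhibition across every tested compound plus 3 SD, cut at about 22% in these data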;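 also: 0% = DMSO only wells and the 100% control is not disclosed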
Beta2AR agonist: activates human beta-2 adrenergic receptor causing internalization; 340,000 compounds, 0.43% hits; Am2.2-beta2AR cells, FAP receptor internalization, flow cytometry; response, % (test concentration not listed); P07550;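 active = response above a set limit, near 3 SD of response in nonfluorescent compounds, cut at about 42% in these data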
Target sequence (P07550 whole entry, looked up): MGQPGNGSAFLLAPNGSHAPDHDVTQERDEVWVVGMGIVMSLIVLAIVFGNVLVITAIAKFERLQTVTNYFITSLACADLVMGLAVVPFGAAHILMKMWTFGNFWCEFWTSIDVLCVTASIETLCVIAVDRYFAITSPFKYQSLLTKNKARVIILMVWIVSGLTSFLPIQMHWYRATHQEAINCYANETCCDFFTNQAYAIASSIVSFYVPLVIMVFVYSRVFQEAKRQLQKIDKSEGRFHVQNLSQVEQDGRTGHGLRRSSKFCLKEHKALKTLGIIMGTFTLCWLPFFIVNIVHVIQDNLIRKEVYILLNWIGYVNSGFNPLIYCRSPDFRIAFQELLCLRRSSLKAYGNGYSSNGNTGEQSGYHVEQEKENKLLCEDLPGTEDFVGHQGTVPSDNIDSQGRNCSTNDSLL
Arr AP2 block: human beta-arrestin and AP2 interaction inhibition; FITC-arrestin peptide / GST-AP2 beads, flow cytometry; AP2 beta2 appendage carries R879A mutation; inhibition, % at 10 µM; 340,000 compounds, 0.31% hits; AID 504490;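 active = inhibition above a set limit, near 3 SD of compounds lacking own fluorescence, cut at about 54% in these data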;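 also: plate controls were DMSO wells for no effect and 5 µM unlabelled arrestin peptide for full effect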
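System: GST-AP2 R879A glutathione beads; medium: PBS, Tween 20 0.05%, BSA 0.1%; reagent: fluorescein-tagged arrestin peptide at 50 nM final; schedule: pre-incubation 12 min, peptide binding 1 h, room temperature; detection: flow cytometry, FL1 (488/535 nm); read-out: inhibition as reduced fluorescein signal on beads, percent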
MBD2 inh: inhibitors of human MBD2 binding to methylated oligonucleotide. 370,000 compounds, 0.31% hits. Q9UBB5. TR-FRET. inhibition, % at 4.4 µM; in the data active = inhibition above about 13%
Rin1 Abl inh: blocks binding of human Rin1 to Abl; P00519+Q13671; TR-FRET Rin1/Abl binding, biochemical; inhibition, % at 7.35 µM; 360,000 compounds, 0.4% hits; in the data active = inhibition above about 5%, passing the limit was not always enough
ABHD5 PLIN5 conf: ABHD5-PLIN5 interaction inhibition, confirmed; shares compounds with ABHD5 PLIN5 PPI; biochemical ABHD5-PLIN5 interaction, luminescence; inhibition, % at 4 µM; 2,200 compounds, 67% hits; AID 651612; in the data active = inhibition above about 23%;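 also: 0% = DMSO vehicle wells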
HNF4 split-luc: HNF4 split-luciferase signal hit, counter-screen. shares compounds with ABHD5 PLIN5 PPI. HNF4 dimerization, luminescence, biochemical. inhibition, % at 4 µM. 2,200 compounds, 77% hits. AID 651674;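 active = mean inhibition across replicate wells exceeding the computed hit threshold, cut at about 13% in these data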;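 also: light from luciferase halves that rejoin when HNF4 fusion proteins dimerize; 0% = DMSO only wells and the 100% control is not given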
An asterisk follows results filed as active; nt = no result given; ! = not confirmed by another sample.

SMILES	UHRF1 binding	ABHD5 PLIN5 PPI	Beta2AR agonist	Arr AP2 block	MBD2 inh	Rin1 Abl inh	ABHD5 PLIN5 conf	HNF4 split-luc
COC(=O)CSc1cc(C(=O)c2nccn2C)c2ccccc2n1	9	2	8	-3	1	3	nt	nt
COCCCNC(=O)C1CCN(S(=O)(=O)c2ccc3[nH]c(=O)oc3c2)CC1	-2	nt	nt	nt	-2	nt	nt	nt
Cc1ccc(NC(=O)Cn2sc3nc(C)cc(C)c3c2=O)c(Cl)c1	6	65*	-16	31	-4	-1	10	98*
NC(=NCCCCCCN=C(N)/N=C(\N)Nc1ccc(Cl)cc1)/N=C(\N)Nc1ccc(Cl)cc1	-1	34*!	7	-6	2	-4	26*	2
N#C/C(=C/c1ccc(N2CCCCCC2)o1)c1ccc(Cl)cc1	nt	78*	-918	-12	nt	-6	82*	111*
CC(C)CNc1cccc2c1S(=O)(=O)N(Cc1cn(Cc3cccc(C(F)(F)F)c3)nn1)Cc1ccccc1O2	11	nt	nt	nt	5	nt	nt	nt
Cc1ccccc1Cn1cc(CN2[C@H](CC(C)C)COc3cc(Br)ccc3S2(=O)=O)nn1	-4	nt	nt	nt	0	nt	nt	nt
CN(C)c1ccc(N=Nc2nc3ccccc3n2C)cc1	-21	34*	0	14	-25	-20	26*	46*
O=C1C=CC(=O)N1CCCCCCN1C(=O)C=CC1=O	0	nt	nt	nt	2	nt	nt	nt
COc1ccccc1Cc1c(-c2ccco2)nc2c(C)cc(Br)cn12	nt	58*	nt	nt	nt	-14	36*	40*
O=C(CN1C(=O)CNC1=O)Nc1ccc(Cl)cc1	1	3	-4	-1	3	-1	nt	nt
Cc1nc(NC(=O)/C=C/c2ccccc2)n[nH]1	-1	25*	14	11	-5	0	42*	38*
Cc1cc(Br)cn2c(Cc3ccccc3)c(-c3ccco3)nc12	11	30*	nt	nt	4	-21	30*	45*
O=C(OC12CCCN(C1)/C(=C/c1ccc(Cl)cc1)C2)c1ccccc1 (stereo not drawn)	3	nt	nt	nt	-7	nt	nt	nt
CC(=O)Nc1ccccc1C	0	-9	5	-1	3	-1	nt	nt
C=CS(=O)(=O)c1sc(Cl)c(N2CCOCC2)c1[N+](=O)[O-]	4	43*	33	33	-1	-1	100*	111*
c1ccc2cc(Cn3ccc4ccc(-c5ccc6ccn(Cc7ccc8ccccc8c7)c6c5)cc43)ccc2c1	-2	nt	nt	nt	0	nt	nt	nt
C#CCNC(=O)C1=C[C@H](C2CCCCC2)[C@@H](CCCO)[C@H](OCC)O1	3	101*	3	-3	-3	-1	3	1
O=[N+]([O-])/C=C/c1cn(Cc2ccc(F)cc2)c2ccccc12	1	57*	41	10	-2	1	92*	68*
CCC(CC)NC(=O)O[C@H]1CC[C@@]23CCCN2C(=O)CCC[C@H]3[C@H]1C	1	nt	nt	nt	-2	nt	nt	nt
CCOC(=O)c1cc(-c2ccccc2)sc1NC(=O)CN1C(=O)NC(CC)(c2ccccc2)C1=O (stereo not drawn)	0	0	7	30	1	-4	nt	nt
CCN(CC)CCOCCOC(=O)C1(c2ccccc2)CCCC1	-1	58*	2	14	-5	3	77*	36*
Cc1cccc(C)c1NC(=O)C(c1ccnc2ccccc12)n1c(=O)c(-c2ccco2)nc2ccccc21 (stereo not drawn)	-5	45*	nt	nt	-5	nt	52*	13*
O=C(C1CCN(c2ncnc3c2sc2cccc(F)c23)CC1)N1CCN(Cc2ccc(F)cc2)CC1	-1	nt	nt	nt	2	nt	nt	nt
O=C(/C=C/c1cccc([N+](=O)[O-])c1)c1ccco1	1	71*	7	11	-9	0	97*	97*
SMILES	UHRF1 binding	ABHD5 PLIN5 PPI	Beta2AR agonist	Arr AP2 block	MBD2 inh	Rin1 Abl inh	ABHD5 PLIN5 conf	HNF4 split-luc
Cc1ccc2nc(N(CCCN(C)C)C(=O)COc3ccc(Cl)cc3)sc2c1	0	26*	31	-3	-1	2	16	0
Cc1cccc(Cn2cc(CN3CC(N(C)CCCOC(=O)c4cc(C)cc(C)c4)CS3(=O)=O)nn2)c1 (stereo not drawn)	4	nt	nt	nt	-1	nt	nt	nt
S=c1[nH]nc(-c2ccccc2)n1Cc1ccccc1	-1	-6	9	4	1	-1	nt	nt
CSc1ccccc1C(=O)Nc1cc(C)cc(C)c1	0	4	2	-6	-3	3	nt	nt
O=C(/C=C/c1ccccc1)NNC(=O)c1cccc(Cl)c1	4	-1	-2	11	5	-3	nt	nt
CN[C@H]1C[C@H]2c3cc(-c4ccc5c(c4)OCO5)ccc3CCN2C[C@H]1[C@H](C)O	-2	nt	nt	nt	-4	nt	nt	nt
CC(C(Sc1ccccc1N)c1ccccc1)[N+](=O)[O-] (stereo not drawn)	-2	27*	33	0	-8	-1	63*	77*
C#CCSc1ncc(S(=O)(=O)c2ccccc2)c(=O)[nH]1	-2	1	1	-10	-1	-3	nt	nt
CCN(CC)CCNC(=O)CSc1c2c(nc3cc(Cl)ccc13)CCCC2	-3	33*	8	-2	1	-7	46*	41*
CC(=O)Cc1cc(O)c2ccccc2c1OC(=O)c1ccccc1	6	67*	11	1	3	2	84*	54*
CC(c1ccc(O)cc1)c1cn(C)c2ccccc12 (stereo not drawn)	-2	nt	nt	nt	3	nt	nt	nt
O=C(NCc1ccccc1)C(c1ccncc1)n1c(=O)c(-c2ccco2)nc2ccccc21 (stereo not drawn)	-7	36*	nt	nt	-3	nt	31*	14*
CCOC(=O)c1c(NC(=O)c2ccc(S(=O)(=O)N3CCOCC3)cc2)sc2c1CC(C)(C)NC2(C)C	0	2	29	2	-2	4	nt	nt
N#Cc1c(NC(=O)c2ccccc2Cl)n(Cc2ccccc2)c2nc3ccccc3nc12	10	-43	-5	-5	1	8	nt	nt
COC(=O)[C@]12C[C@H](CC(=O)N3CCN(C(=O)c4ccco4)CC3)C(=O)N(Cc3cccc4ccccc34)C1=C[C@H](COCc1ccccc1)O[C@@H]2C	-3	nt	nt	nt	-4	nt	nt	nt
C=CC[C@]12CC=CC(=O)[C@@]1(O)O[C@H](c1ccc(OC)c(OC)c1)[C@H]2C	-1	27*	7	7	-1	-2	50*	36*
CCOc1ccc(NC(=O)Cn2sc3nc(C)cc(C)c3c2=O)cc1	nt	64*	32	26	nt	0	45*	105*
COC(=O)C[C@@H]1CC[C@H]2[C@@H](COc3ccc(NC(=O)c4ccc(Cl)cc4)cc3C(=O)N2C)O1	2	nt	nt	nt	8	nt	nt	nt
